Screening data (PubChem)
UPR XBP1 act – adaptive UPR (XBP1) activation; CHO-XBP1 luciferase reporter, IRE1-XBP1 UPR activation, luminescence; percent of tunicamycin response, DMSO as zero; activation, % at 20 µM; 0.33% of 330,000 active;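 active = versus positive control, 20 µM dose yields 30% or more activation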
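Material: CHO cell line with stable XBP1 luciferase reporter; buffer or medium: F12 medium containing 10% fetal bovine serum; compound: single point, 20 µM final compound, 1% DMSO; incubation: 6 h treatment, 37 °C; measured by: glow luminescence from Steady-Glo reagent; evaluation: activation, % of tunicamycin; control set: tunicamycin high, DMSO low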
CHOP inh – blocks CHOP induction under ER stress; CHO-K1 CHOP-promoter luciferase, tunicamycin-induced, 15-18 h; inhibition, % at 10 µM; 3.8% of 220,000 active; AID 2732;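 active = compounds that reduced the stress-induced luciferase reporter signal by more than about 70% of percent inhibition, limit read from the data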
NOD2 RIPK2 PPI – blocks binding of human NOD2 to RIPK2. CHO BLA complementation NOD2-RIPK2, CCF4 ratio. AID 624267. inhibition, % at 4.98 µM. 0.38% of 360,000 active; in the data active = inhibition above about 21%
TLR4 MyD88 comp – TLR4-MyD88 interaction inhibition in cells | O00206+Q99836 | HeLa CL3-4 TLR4/MyD88 BLA complementation, FRET ratio | inhibition, % at 8.4 µM | 0.18% of 200,000 active | AID 861; in the data active = inhibition above about 25%
TLR9-MyD88 inh – TLR9-MyD88 interaction inhibition; CHO BLA complementation TLR9-MyD88, CCF4 FRET ratio; inhibition, % at 4.98 µM; AID 504734; 0.21% of 340,000 active;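 active = inhibition above the mean over all tested compounds plus 3 SD, cut at about 21% in these data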
UPR CHOP act – activators of apoptotic arm of unfolded protein response (CHOP). AID 449763. activation, % at 10 µM. CHO-CHOP luciferase reporter, UPR activation, luminescence; percent of tunicamycin response over DMSO baseline. 0.34% of 330,000 active;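 active = at 10 µM dose, activation of 40% or more, normalized to positive control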
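System: CHO-CHOP luciferase reporter cell line; amount: 500 cells/well; buffer or medium: F12 medium containing 10% fetal bovine serum; incubation: 6 h compound exposure at 37 °C after overnight seeding; measured by: luciferase luminescence after 10 min with Steady-Glo reagent; evaluation: % reporter activation, DMSO baseline versus tunicamycin full activation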
CHOP confirm – confirmation of CHOP induction inhibitors. CHO-CHOP promoter luciferase reporter, tunicamycin-induced, luminescence. 45% of 2,100 active. shares compounds with CHOP inh. inhibition, % at 10 µM;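 active = mean of three repeat readings of reporter signal inhibition above a set limit, cut at about 70% in these data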
Hits are given with their value; – = inactive; · = no result shown. Many of the other results were omitted from the sample, so hits are more common in it than they were.

SMILES	UPR XBP1 act	CHOP inh	NOD2 RIPK2 PPI	TLR4 MyD88 comp	TLR9-MyD88 inh	UPR CHOP act	CHOP confirm
CN(C(=O)COc1ncnc2ccc(Br)cc12)C1CCCCC1	·	·	–	·	–	·	·
Cc1cc(Nc2ccccc2)nn1C(=O)c1ccc([N+](=O)[O-])cc1	–	–	–	–	–	–	·
Cc1ccc(F)cc1C(=O)N1CCCC(c2cc(C(=O)Nc3ccccc3Cl)no2)C1 (configuration not stated)	·	·	–	·	·	·	·
COc1ccc(OC)c(/C=N/NC(=O)CSc2cc(C)nc3c(OC)cccc23)c1	–	105	–	–	·	–	–
Cc1[nH]c2ccccc2c1CC#N	–	–	–	·	–	–	·
Cc1cc(C)c(S(=O)(=O)NCCn2c(C)cc3ccccc32)c(C)c1	–	102	–	–	–	–	75
COc1cc(NC(=S)Nc2ccc(N(C)C(C)=O)cc2)cc(OC)c1	–	–	–	–	–	–	·
O=[N+]([O-])c1ccc(Cl)cc1Sc1nc2ccccc2o1	–	–	–	–	–	–	·
CCN1CCN(C(C(=O)NC2CCCCC2)c2ccnc3ccccc23)CC1 (configuration not stated)	·	·	–	·	·	·	·
Cc1ccc(S(=O)(=O)/N=C2/C=C(Sc3ncn[nH]3)C(=O)c3ccccc32)cc1	·	108	–	–	–	·	108
C/C(=N\NC(=O)CC1N=C(Cc2ccccc2)NNC1=O)c1ccc(Cl)cc1Cl (configuration not stated)	–	99	–	–	–	–	–
CC(C)(C)c1ccc(S(=O)(=O)NCC(=O)Nc2sc3c(c2C(N)=O)CCCC3)cc1	–	107.4	–	–	–	–	91.5
Brc1ccc2[nH]c3c(N4CCc5ccccc5C4)ncnc3c2c1	–	–	·	–	·	–	·
Cc1c(OCc2ccccc2)c(=O)ccn1Cc1ccc(Cl)cc1	–	105	–	–	–	–	–
COc1ccc(C(=O)NC(=O)Nc2cc(C)ccn2)cc1	–	105.0	–	–	–	–	102.6
Cc1cc(NC(=O)CSc2nc3cc4c(cc3c(=O)n2CCc2ccccc2)OCO4)no1	–	99.1	–	–	–	–	101.3
CCc1ccc(OCC(=O)NNC(=O)CSc2ncnc3sc(C)c(C)c23)cc1	–	100.9	–	–	–	–	–
CCOc1cc2c(cc1O)C(=NO)CC1C2CCC2(C)C(O)CCC12 (configuration not stated)	·	·	–	·	–	·	·
COc1cc(CN2C[C@@H](CO)O[C@@H](n3cnc4c(NC5CC5)ncnc43)C2)cc(OC)c1OC	·	·	–	·	·	·	·
CC(C)c1ccccc1NC(=O)Cn1c(/C=C/c2ccccc2)nc2ccccc21	32.5	99.3	·	·	·	–	101.2
COC1CC(C)C(OC)c2cc(O)cc(c2O)NC(=O)C(C)=CC=CC(C)C(OC(N)=O)C(C)=CC(C)C1OC (configuration not stated)	·	·	–	·	–	·	·
N#Cc1cccc(N=c2ssnc2Cl)c1	–	–	·	–	·	–	·
COC(=O)c1ccccc1NC1=C/C(=N\S(=O)(=O)c2ccc(C(=O)O)cc2)c2ccccc2C1=O	–	·	–	·	–	–	·
COc1ccc(Oc2nc(-c3cccnc3)nc3ccccc23)cc1	–	–	–	·	–	–	·
CC1(C(=O)Nc2ccc3c(c2)OCCO3)CN(S(C)(=O)=O)CC(=O)N1CC(F)(F)F (configuration not stated)	·	·	–	·	·	·	·
SMILES	UPR XBP1 act	CHOP inh	NOD2 RIPK2 PPI	TLR4 MyD88 comp	TLR9-MyD88 inh	UPR CHOP act	CHOP confirm
CC(C)=C1C2CCC1C(C(=O)Nc1sc(C)c(-c3ccc(C(C)C)cc3)c1C(N)=O)C2C(=O)O (configuration not stated)	–	103	–	–	–	–	100
O=C(Nc1cccc(C(F)(F)F)c1)NC1CCN(S(=O)(=O)c2ccc(F)cc2)CC1	–	99.8	–	–	–	–	94.3
COC(=O)C[C@@H]1CC[C@H](NC(=O)Cc2ccccn2)[C@@H](CO)O1	·	·	–	·	·	·	·
O=c1nc(SCc2c(F)cccc2Cl)nc(-c2ccc(Cl)cc2)[nH]1	–	100.9	–	·	–	–	–
COc1ccc(NC(=O)N[C@H]2CC[C@@H](CC(=O)NC3CCC3)O[C@@H]2CO)cc1	·	·	–	·	·	·	·
COc1ccc(OC)c(NC(=O)c2cc(-c3cc(Cl)ccc3O)n[nH]2)c1	–	103.4	–	–	–	–	–
O=C1C=CC(=O)N1CCCCCCN1C(=O)C=CC1=O	·	107	·	–	·	·	116
O=C1C(Nc2ccccc2)=C/C(=N/S(=O)(=O)c2cccs2)c2ccccc21	·	107.9	–	–	–	·	111.5
Cc1ccc2c(C)nc(Nc3nc(CSc4nc5ccccc5[nH]4)cc(=O)[nH]3)nc2c1	–	104.4	–	–	–	–	105.7
COC(=O)c1cn[nH]c1NC(=S)Nc1ccccc1C	–	–	–	–	–	–	·
CC(C)n1c(=O)c2ccccc2n1Cc1cn(Cc2cccs2)nn1	·	·	–	·	·	·	·
O=c1[nH]c2ccc(Cl)cc2c(-c2ccccc2)c1SC(=S)N1CCOCC1	–	99	–	–	–	–	–
Nn1c(Nc2ccccc2)nc2sc3c(c2c1=O)CCC3	·	96	–	–	–	·	–
COCCn1c(SCC(=O)Nc2cc(C)on2)nc2ccccc2c1=O	–	·	–	·	–	–	·
Cc1cc(C)c2c(c1)/C(=N/NS(=O)(=O)c1ccc(Br)cc1)CCC2	–	105.8	–	–	–	–	82.0
FC(F)(F)c1cccc(NC(=S)NC(c2ccccc2)c2ccccc2)c1	·	103.0	–	–	–	·	75.3
COc1ccc(N=Cc2c(O)c3ccccc3n2C(C)=O)cc1	–	–	–	·	–	–	·
CN1CCN(c2cc(CNC[C@H]3O[C@@H](n4cnc5c(=O)[nH]c(N)nc54)[C@H](O)[C@@H]3O)ccc2F)CC1	·	·	–	·	·	·	·
Nc1sccc1C(=O)NCCN1CCOCC1	·	·	–	·	·	·	·
O=C(Nc1ccccc1OC(=O)c1ccccc1)c1ccccc1	·	·	–	·	–	·	·
Cc1ccc(-c2cc(-c3ccco3)c3c(N)c(C(=O)NN)oc3n2)cc1	–	–	–	·	–	–	·
O=C1CC(N2CCN(c3ccccc3)CC2)C(=O)N1c1ccc2c(c1)OCCO2 (configuration not stated)	–	–	–	–	–	–	·
O=C(Nc1nccs1)c1cc2c(s1)-c1ccccc1OC2	–	–	–	–	–	–	·
Cc1[nH]nc(N=CC2=C(O)CC(c3ccco3)CC2=O)c1-c1ccc(Cl)cc1 (configuration not stated)	–	105	–	–	–	–	80
CC(C)c1nnc(N2C(=O)c3oc4ccccc4c(=O)c3C2c2ccco2)s1 (configuration not stated)	–	111.6	–	–	–	–	110.0
CCOC(=O)c1cc(-c2ccccc2)nc2c1c(C)nn2-c1ccccn1	–	103	–	–	–	–	108
